SMILES strings stand for the structures. Active and inactive are the calls of the source. The calls are words filed in the database; no cut-off is given here.

The subject of the first data set is HEK-293T. The experiment in a line: Cytotoxicity against human HEK293T cells after 72 hrs by alamar blue assay. It counts as cell-based.
Settings: not given
For orientation: The colour change of resazurin is a common sign of viable cells or microbes.
In turn, `C[n+]1cccc(CCCCCCCCCCCCCO)c1` gave a concentration giving a half-maximal response (EC50) of 183000 nM.

Take `C[n+]1cccc(CCCCCCCCCCCCCI)c1`: the half-maximal effective concentration (EC50) was found to be 47000 nM.

`OCCCCCCCCCCCCCc1ccc[n+](CCCCCCCCCCCCCc2ccc[n+](CCCCCCCCCCCCCc3ccc[n+](CCCCCCCCCCCCCc4cccnc4)c3)c2)c1` returned a concentration giving a half-maximal response (EC50) of 11000 nM.

Turning to `COc1ccc(C[n+]2cccc(CCCCCCCCCCCCCI)c2)cc1`, the half-maximal effective concentration (EC50) is 41000 nM.

The next data set relates to Trypanosoma brucei brucei. The experiment in a line: Antitrypanosomal activity against bloodstream form of Trypanosoma brucei brucei s427 assessed as DNA fragmentation at 0.3 to 1 uM up to 48 hrs by flow cytometry. The format is functional, organism-based.
Settings: not given
In short, it runs like this:
(§1)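 Bloodstream-form T. brucei cultures were exposed to compound for up to 48 h, with duplicate samples taken at 24 and 48 h. Lysis sample: PI added directly for 10 min. DNA-content sample: fixed in 70% methanol or permeabilized with digitonin, RNase-treated, then PI-stained. 10000 cells were counted per panel by flow cytometry, and the experiment was run three times.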
Turning to `C[n+]1cccc(CCCCCCCCCCCCCI)c1`, the result was inactive.

In a further data set the test system is Trypanosoma brucei brucei. The experiment in a line: Antitrypanosomal activity against bloodstream form of Trypanosoma brucei brucei 427 (BS221) assessed as increased propidium iodide uptake at >/=100 times EC50 after 8 hrs by real-time cell lysis assay. The format is functional, organism-based.
Settings: not given
In outline: (§2)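 Real-time lysis assay with bloodstream-form T. brucei: propidium iodide in the medium fluoresces only on binding DNA/RNA in membrane-compromised cells. Fluorescence was followed for up to 8 h across a range of concentrations. The read-out was the time to reach 80% lysis versus concentration.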
For `C[n+]1cccc(CCCCCCCCCCCCCI)c1`, the outcome was Active.

As for `COc1ccc(C[n+]2cccc(CCCCCCCCCCCCCI)c2)cc1`, the outcome was Active.

The subject of the next data set is Trypanosoma brucei brucei. Description: Antitrypanosomal activity against digitonin permeabilized bloodstream form of Trypanosoma brucei brucei s427 assessed as DNA fragmentation at 0.3 to 1 uM up to 48 hrs by flow cytometry. The format is functional, organism-based.
Settings: not given
In short, it runs like this: as §1
A general note: Flow cytometry measures light scatter and fluorescence of single cells or particles in a stream.
As to `C[n+]1cccc(CCCCCCCCCCCCCI)c1`, the outcome was inactive.

For a further data set, the system named is Trypanosoma brucei brucei. Description: Antitrypanosomal activity against digitonin permeabilized bloodstream form of Trypanosoma brucei brucei s427 assessed as increase in propidium iodide uptake at 0.3 to 1 uM up to 48 hrs by flow cytometry. It counts as functional, organism-based.
Settings: not given
In short, it runs like this:
as §1
With `C[n+]1cccc(CCCCCCCCCCCCCI)c1`, the outcome was inactive.

For another data set, the system named is Trypanosoma brucei brucei. The experiment in a line: Antitrypanosomal activity against TbAt1-deficient bloodstraem form Trypanosoma brucei brucei B48 after 72 hrs by alamar blue assay. The conditions noted are these: B48, 72 h. It counts as functional, organism-based.
`C[n+]1cccc(CCCCCCCCCCCCCO)c1` had an EC50 of 2700 nM.

`NCCS[As](SCCN)c1ccc(Nc2nc(N)nc(N)n2)cc1` registered an EC50 of 210 nM.

The compound `C[n+]1cccc(CCCCCCCCCCCCCI)c1` returned an EC50 of 110 nM.

In turn, `OCCCCCCCCCCCCCc1ccc[n+](CCCCCCCCCCCCCc2ccc[n+](CCCCCCCCCCCCCc3ccc[n+](CCCCCCCCCCCCCc4cccnc4)c3)c2)c1` yielded an EC50 of 330 nM.

Compound `N=C(N)c1ccc(OCCCCCOc2ccc(C(=N)N)cc2)cc1` [PENTAMIDINE] showed an EC50 of 66 nM.

Compound `COc1ccc(C[n+]2cccc(CCCCCCCCCCCCCI)c2)cc1` came in with an EC50 of 200 nM.

The next data set deals with Trypanosoma brucei brucei. The experiment in a line: Antitrypanosomal activity against bloodstream form of Trypanosoma brucei brucei 427 (BS221) after 72 hrs by alamar blue assay. The format is functional, organism-based.
Settings: not given
On to `C[n+]1cccc(CCCCCCCCCCCCCO)c1`, for which the response was half-maximal at 2300 nM (EC50).

As for `NCCS[As](SCCN)c1ccc(Nc2nc(N)nc(N)n2)cc1`, a half-maximal effect (EC50) was put at 3.9 nM.

As for `C[n+]1cccc(CCCCCCCCCCCCCI)c1`, the EC50 was found to be 86 nM.

In the case of `OCCCCCCCCCCCCCc1ccc[n+](CCCCCCCCCCCCCc2ccc[n+](CCCCCCCCCCCCCc3ccc[n+](CCCCCCCCCCCCCc4cccnc4)c3)c2)c1`, the EC50 is 310 nM.

Compound `N=C(N)c1ccc(OCCCCCOc2ccc(C(=N)N)cc2)cc1` [PENTAMIDINE] had an EC50 of 1.4 nM.

`N=C(N)c1ccc(/N=N/Nc2ccc(C(=N)N)cc2)cc1` [DIMINAZEN ACETURATE] had a half-maximal effective concentration (EC50) of 260 nM.

In turn, `COc1ccc(C[n+]2cccc(CCCCCCCCCCCCCI)c2)cc1` displayed an EC50 of 190 nM.

System in a further data set: not listed separately
Description: Selectivity ratio of EC50 for human HEK293 cells to EC50 for Leishmania major Friedlin. It counts as ADME, cell-based. The note with it: read-out: Ratio EC50.
Turning to `C[n+]1cccc(CCCCCCCCCCCCCI)c1`, the selectivity ratio came out at 149.

The test system of a further data set is Leishmania mexicana. Description: Antileishmanial activity against amastigotes of Leishmania mexicana MNYC/BZ/62/M379 after 72 hrs by alamar blue assay. It counts as functional, organism-based. The note with it: MNYC/BZ/62/M379, 72 h.
Consider `C[n+]1cccc(CCCCCCCCCCCCCO)c1`, for which the EC50 was 4800 nM.

For `C[n+]1cccc(CCCCCCCCCCCCCI)c1`, it took 280 nM to reach a half-maximal effect (EC50).

In the case of `OCCCCCCCCCCCCCc1ccc[n+](CCCCCCCCCCCCCc2ccc[n+](CCCCCCCCCCCCCc3ccc[n+](CCCCCCCCCCCCCc4cccnc4)c3)c2)c1`, the concentration giving a half-maximal response (EC50) was found to be 230 nM.

`N=C(N)c1ccc(OCCCCCOc2ccc(C(=N)N)cc2)cc1` [PENTAMIDINE] came in with an EC50 of 8800 nM.

For the compound `N=C(N)c1ccc(/N=N/Nc2ccc(C(=N)N)cc2)cc1` [DIMINAZEN ACETURATE], a half-maximal effect (EC50) was put at 24000 nM.

In turn, `COc1ccc(C[n+]2cccc(CCCCCCCCCCCCCI)c2)cc1` came in with an EC50 of 400 nM.

For a further data set, the system named is Trypanosoma brucei brucei. The experiment in a line: Antitrypanosomal activity against TbAt1-deficient bloodstraem form of Trypanosoma brucei brucei 427 (BS221) after 72 hrs by alamar blue assay. The format is functional, organism-based.
Settings: not given
In turn, `C[n+]1cccc(CCCCCCCCCCCCCO)c1` displayed an EC50 of 2300 nM.

As to `NCCS[As](SCCN)c1ccc(Nc2nc(N)nc(N)n2)cc1`, the half-maximal effective concentration (EC50) is 7.8 nM.

In turn, `C[n+]1cccc(CCCCCCCCCCCCCI)c1` displayed an EC50 of 180 nM.

As for `OCCCCCCCCCCCCCc1ccc[n+](CCCCCCCCCCCCCc2ccc[n+](CCCCCCCCCCCCCc3ccc[n+](CCCCCCCCCCCCCc4cccnc4)c3)c2)c1`, the midpoint of the response, the EC50, lay at 410 nM.

`N=C(N)c1ccc(OCCCCCOc2ccc(C(=N)N)cc2)cc1` [PENTAMIDINE] had an EC50 of 3.2 nM.

`N=C(N)c1ccc(/N=N/Nc2ccc(C(=N)N)cc2)cc1` [DIMINAZEN ACETURATE] had a concentration for a half-maximal effect (EC50) of 7900 nM.

Compound `COc1ccc(C[n+]2cccc(CCCCCCCCCCCCCI)c2)cc1` returned an EC50 of 480 nM.

System in the next data set: not listed separately
Description: Selectivity ratio of EC50 for human HEK293 cells to EC50 for TbAt1-deficient bloodstraem form of Trypanosoma brucei brucei 427 (BS221). It counts as ADME, cell-based. The note with it: read-out: Ratio EC50.
Regarding `C[n+]1cccc(CCCCCCCCCCCCCI)c1`, the selectivity ratio was 540.

The test system of another data set is Leishmania major. Description: Antileishmanial activity against promastigotes of Leishmania major Friedlin after 72 hrs by alamar blue assay. The format is functional, organism-based.
Settings: not given
`C[n+]1cccc(CCCCCCCCCCCCCO)c1` returned an EC50 of 2700 nM.

The compound `C[n+]1cccc(CCCCCCCCCCCCCI)c1` yielded an EC50 of 310 nM.

The compound `OCCCCCCCCCCCCCc1ccc[n+](CCCCCCCCCCCCCc2ccc[n+](CCCCCCCCCCCCCc3ccc[n+](CCCCCCCCCCCCCc4cccnc4)c3)c2)c1` gave a concentration giving a half-maximal response (EC50) of 1100 nM.

As for `N=C(N)c1ccc(OCCCCCOc2ccc(C(=N)N)cc2)cc1` [PENTAMIDINE], the concentration for a half-maximal effect (EC50) stood at 4300 nM.

As to `COc1ccc(C[n+]2cccc(CCCCCCCCCCCCCI)c2)cc1`, the EC50 was 1000 nM.

The next data set has as its system Trypanosoma brucei brucei. Description: Antitrypanosomal activity against bloodstream form of Trypanosoma brucei brucei 427 (BS221) assessed as increased propidium iodide uptake at 50 to 100 uM after 30 mins by real-time cell lysis assay. It counts as functional, organism-based.
Settings: not given
In short, it runs like this: as §2
With `C[n+]1cccc(CCCCCCCCCCCCCO)c1`, the result was Active.

In the case of `C[n+]1cccc(CCCCCCCCCCCCCI)c1`, the outcome was Active.

Take `OCCCCCCCCCCCCCc1ccc[n+](CCCCCCCCCCCCCc2ccc[n+](CCCCCCCCCCCCCc3ccc[n+](CCCCCCCCCCCCCc4cccnc4)c3)c2)c1`: the outcome was Active.

For the compound `COc1ccc(C[n+]2cccc(CCCCCCCCCCCCCI)c2)cc1`, the outcome was Active.

System in a further data set: not listed separately
Description: Selectivity ratio of EC50 for human HEK293 cells to EC50 for bloodstream form of Trypanosoma brucei brucei 427 (BS221). It counts as ADME, cell-based. The note with it: read-out: Ratio EC50.
With `C[n+]1cccc(CCCCCCCCCCCCCI)c1`, the selectivity ratio was found to be 540.

System in the next data set: not listed separately
The experiment in a line: Selectivity ratio of EC50 for human HEK293 cells to EC50 for Leishmania mexicana MNYC/BZ/62/M379. It counts as ADME, cell-based. The note with it: read-out: Ratio EC50.
`C[n+]1cccc(CCCCCCCCCCCCCI)c1`: the selectivity ratio was found to be 149.

For the next data set, the system named is Plasmodium falciparum. The experiment in a line: Antiplasmodial activity against Plasmodium falciparum 3D7 assessed as inhibition of [3H]hypoxanthine incorporation after 18 hrs by liquid scintillation counting.
Settings: not given
It counts as functional, organism-based.
For the compound `CCN(CC)CCCC(C)Nc1ccnc2cc(Cl)ccc12` (configuration not stated) [CHLOROQUINE], the EC50 worked out at 0.67 nM.

In the case of `C[n+]1cccc(CCCCCCCCCCCCCO)c1`, the concentration for a half-maximal effect (EC50) came out at 1500 nM.

`C[n+]1cccc(CCCCCCCCCCCCCI)c1`: the 50% effective concentration (EC50) is 260 nM.

In the case of `OCCCCCCCCCCCCCc1ccc[n+](CCCCCCCCCCCCCc2ccc[n+](CCCCCCCCCCCCCc3ccc[n+](CCCCCCCCCCCCCc4cccnc4)c3)c2)c1`, the half-maximal effective concentration (EC50) was determined as 160 nM.

Take `COc1ccc(C[n+]2cccc(CCCCCCCCCCCCCI)c2)cc1`: the EC50 was 220 nM.

A further data set has as its system Trypanosoma brucei brucei. Description: Antitrypanosomal activity against Trypanosoma brucei brucei 427 at 10 uM after 24 hrs by hemocytometry.
Settings: not given
The format is functional, organism-based. In short, it runs like this: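 Reversibility test: bloodstream-form T. brucei cultures seeded at 2 × 10⁴ cells, compound added at t = 0 h. Compound was washed out after 24 h or 48 h, or left in. Growth was monitored over 72 h against drug-free controls.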
For `C[n+]1cccc(CCCCCCCCCCCCCI)c1`, the outcome was Active.

The subject of the next data set is Trypanosoma brucei brucei. Description: Antitrypanosomal activity against bloodstream form of Trypanosoma brucei brucei s427 assessed as increase in propidium iodide uptake at 0.3 to 1 uM up to 48 hrs by flow cytometry. It counts as functional, organism-based.
Settings: not given
In short, it runs like this: as §1
`C[n+]1cccc(CCCCCCCCCCCCCI)c1`: the outcome was inactive.

The subject of the next data set is Trypanosoma brucei brucei. The experiment in a line: Antitrypanosomal activity against digitonin permeabilized bloodstream form of Trypanosoma brucei brucei s427 assessed as decrease in 2C/4C DNA content by DAPI staining-based fluorescent microscopy. The format is functional, organism-based.
Settings: not given
With `C[n+]1cccc(CCCCCCCCCCCCCI)c1`, the outcome was inactive.

The test system of a further data set is Trypanosoma brucei brucei. Description: Antitrypanosomal activity against bloodstream form of Trypanosoma brucei brucei 427 (BS221) assessed as increased propidium iodide uptake at 10 to 50 times EC50 after by real-time cell lysis assay.
Settings: not given
It counts as functional, organism-based. In short, it runs like this: as §2
Consider `OCCCCCCCCCCCCCc1ccc[n+](CCCCCCCCCCCCCc2ccc[n+](CCCCCCCCCCCCCc3ccc[n+](CCCCCCCCCCCCCc4cccnc4)c3)c2)c1`, for which the result was Active.

Broadly, the EC50 is the concentration at which the effect is half-maximal.

The record behind these values is ChEMBL document CHEMBL2029225, “Synthesis of marine-derived 3-alkylpyridinium alkaloids with potent antiprotozoal activity” (ACS Med Chem Lett, 2011).
